Source: PubChem
In the library only some 2.6% were active in any assay of this set; here they are far more common.
Hsp70 activator: Hsp70 transcriptional activators, primary screen, cell-based, HeLa, Hsp70 promoter luciferase, luminescence, 10 µM; activation, % at 10 µM; 200,000 compounds, 0.04% hits; HeLa Hsp70 promoter luciferase reporter; scaled: vehicle 0, proteasome-inhibitor control 100%;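 active = activation above the mean across all tested compounds plus 3 SD, cutoff set per campaign, cut at about 5.5% in these data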;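 also: 100% = MG132 at 30 µM as the positive control and 0% = DMSO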
HSV augment: enhancers of HSV replication in host cells, fold increase, host cell viability | HSV replication augmentation in cells | 220,000 compounds, 0.005% hits | maximum fold increase | AID 1956, 2009; in the data active = maximum fold increase above about 1.5; inconclusive = no clear call, values can overlap the other calls; tested in PC3 cells
Rad51 HR inh: human RAD51 strand exchange inhibitors, primary screen, biochemical, fluorescence; hRad51 DNA strand exchange, fluorescence dequenching; inhibition, % at 10 µM; 200,000 compounds, 0.085% hits; AID 1385, 2008;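 active = inhibition above 40% at the single screening dose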;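 also: 0% = DMSO control wells and 100% = blanks with heterologous ssDNA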
Target sequence (Q06609 whole entry, looked up): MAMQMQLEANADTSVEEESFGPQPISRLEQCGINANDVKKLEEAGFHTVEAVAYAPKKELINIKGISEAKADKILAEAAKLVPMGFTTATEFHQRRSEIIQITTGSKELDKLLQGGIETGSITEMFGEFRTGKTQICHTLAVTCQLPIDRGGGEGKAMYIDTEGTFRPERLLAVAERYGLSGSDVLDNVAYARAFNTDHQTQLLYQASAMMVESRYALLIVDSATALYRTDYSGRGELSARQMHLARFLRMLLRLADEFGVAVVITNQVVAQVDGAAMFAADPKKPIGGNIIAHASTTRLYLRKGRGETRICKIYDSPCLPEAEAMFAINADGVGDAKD
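Read-out basis: percent inhibition relative to plate controls and blanks / Assay system: human Rad51 nucleoprotein filaments preassembled on unlabelled ssDNA / Timing: filaments 15 min 37 °C, then compound 30 min / Control set: per-plate controls and blanks / Technique: fluorescence dequenching at 485/520 nm / Compound: 10 µM final, single point / Also added: Fluorescein- and BHQ1-tagged 47-mer duplex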
HSF1 inh: HSF1 inhibitors in luciferase reporter cells, primary screen, cell-based, NIH3T3, luminescence; NIH3T3-HGL HSE-luciferase, MG132-induced, luminescence 8 h; active compounds read low; activity change, negative = inhibition, % at 7.5 µM (by protocol); 300,000 compounds, 0.77% hits;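 active = more than half of replicate wells show activity change below -50%, luminescence cut by over half; inconclusive = some wells, but at most half, below -50%; inactive = no replicate well below -50%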;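 also: luciferase reports HSF-1 transcriptional activity via heat shock element; 0% = median of DMSO wells and -100% = zero luminescence signal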
HSF1 activator: HSF-1 activators, primary screen, NIH3T3-HGL cells, MG132 stress, luminescence, single point. NIH3T3-HGL HSF-1 luciferase reporter, 8 h; 100% = twice DMSO control signal. activation, % at 9 µM. 300,000 compounds, 1.7% hits;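 active = mean replicate activation of at least 50% with a set share of replicates each reaching 50%; inconclusive = only one of those two conditions met; inactive = mean below 50% and too few replicates reaching it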;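 also: 0% = median of the neutral control wells and 100% = twice that signal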
Mdm2 ligase inh: MDM2-luciferase reporter signal enhancers, primary screen, MDM2 E3 ligase inhibitor project, cell-based, luminescence, 1536-well; E3 ubiquitin-protein ligase Mdm2 (Homo sapiens), Q00987; cell-based MDM2 ubiquitination luciferase reporter, 2 h; 0 = plate control, 100 = twice control, blank-subtracted; signal enhancement, % at 5 µM; 210,000 compounds, 0.11% hits;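 active = signal enhancement of 30% or more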;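 also: luminescence tracks abundance of the self-degrading MDM2-luciferase fusion protein; higher signal means inhibition of MDM2 E3 ligase activity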
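test system = mammalian cells stably expressing self-ubiquitinating, self-degrading MDM2 E3–luciferase fusion | quantity = 2000 cells/well | incubation = cell settling 4 h, compound treatment 2 h, both 37 °C | signal = luminescence with SteadyLite reagent, 15 min at room temperature | evaluation = % enhancement relative to plate controls after blank subtraction | benchmarks = plate controls and plate blanks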
Active calls of the source: *; i = inactive; ? = inconclusive; . = not tested or not shown.

SMILES	Hsp70 activator	HSV augment	Rad51 HR inh	HSF1 inh	HSF1 activator	Mdm2 ligase inh
CCC(=O)NC(=S)Nc1ccc(NC(=O)COc2ccc(Cl)cc2Cl)cc1	0.1	i	-0.9	30.9	52.7*	-15.9
Cc1nc2ccccc2cc1OCc1ccccc1	0.1	.	.	14.2	11.1	-17.9
CCCCN(C)CCN1C(=O)C2C(C(=O)Nc3cccc(OC)c3)C3C=CC2(O3)C1C(=O)NC1CCCCC1C (stereo not drawn)	.	.	.	-4.3	6.6	.
CCn1c(=S)sc2c(=O)n(CC(=O)Nc3ccc(Cl)cc3)c(C)nc21	.	.	.	0.6	19.5	.
CC1CCN(C(=O)Cn2nnc(-c3ccc(N)cc3)n2)CC1	.	.	.	3.5	15.2	.
CCc1ccc(OCC(=O)O/N=C(\N)c2ccccn2)cc1	.	i	5.6	30.0	63.6*	-2.0
Cn1c(=N)n(CC(=O)c2ccc(Cl)c(Cl)c2)c2ccccc21	.	.	.	-62.7*	-68.2	.
CC1=CC2C(C(O)CC3(C)C2CC(C)C32OCOC23COCO3)C2(C)C/C(=C\O)C(=O)C=C12 (stereo not drawn)	.	.	.	94.3*	94.3*	.
O=C(CCn1c(=O)oc2ccccc21)Nc1ccccc1	0.6	i	-6.1	45.8	100.8*	-17.7
COc1ccccc1C(=O)NCCOc1ccc(C(C)(C)C)cc1	.	.	.	7.8	3.1	.
CCOC(=O)c1ccc(N2Cc3ccccc3C2=NC(=O)c2cccc([N+](=O)[O-])c2)cc1	.	.	.	30.0	68.2*	.
C/C(=N\NC(=O)c1cccc2ccccc12)c1ccccn1	.	.	.	4.8	-4.8	.
COc1ccc(N2CCN(C3CCCN(C(=O)CN4CCOC4=O)C3)CC2)cc1 (stereo not drawn)	.	.	.	-2.5	6.7	.
Nc1cc(N)nc(SCC(=O)Nc2ccc(Br)cc2Cl)n1	.	i	16.6	44.3	61.6*	-3.8
COc1cc(NS(=O)(=O)c2ccc(NC(=O)/C=C/C(=O)O)cc2)nc(OC)n1	.	.	.	-71.9*	-75.4	.
O=C(CN(c1ccc(Cl)c(Cl)c1)S(=O)(=O)c1ccccc1)N1CCc2ccccc2C1	-0.1	i	-0.1	5.1	10.2	-11.0
Cn1c(=O)c2cn(-c3ccc4c(c3)OCCO4)cc2n(C)c1=O	0.2	i	-5.1	-66.8*	-72.8	-13.8
CCOC(=O)Cn1cc(/C=C/[N+](=O)[O-])c2ccccc21	0.0	i	19.6	8.2	3.1	-2.3
COc1cc(NC(=O)CNC(=O)Cn2ccc3ccccc3c2=O)cc(OC)c1OC	.	.	.	1.7	0.9	.
O=P(O)(O)c1cc(-c2ccccc2)oc1-c1ccccc1	.	i	-12.2	-3.5	-12.8	-14.1
CCN(c1ccccc1)S(=O)(=O)c1ccc(Cl)c(NC(=O)COC(=O)c2ccc(Cl)c(N)c2)c1	-0.1	i	5.7	-7.4	-18.2	13.7
O=C1/C(=N\S(=O)(=O)c2cccs2)C([n+]2cccc(Cc3ccccc3)c2)=C([O-])c2ccccc21	.	i	-467.1	87.6	139.1*	-69.8
Cc1ccc(-c2noc(/C=C/c3ccccc3)n2)cc1	0.2	i	-1.1	35.3	69.4*	-16.3
COc1ccc(S(=O)(=O)N2CC(=O)Nc3ccccc32)cc1C	.	.	.	-4.3	13.3	.
O=C(NC(CO)(CO)CO)c1coc(=O)c(Br)c1	-0.3	i	-5.0	14.3	65.2*	-20.9
COc1ccccc1NC(=O)Nc1ccc(F)c(F)c1	0.2	i	40.8*	6.2	32.2	-18.6
C/C(N)=C(/C#N)C(=O)CSc1nnc(Nc2ccccc2C)s1	-0.2	i	-3.3	38.4	70.9*	-21.7
O=C(c1ccco1)N1CCN(S(=O)(=O)/C=C/c2ccccc2)CC1	-0.1	i	1.2	-58.9*	-68.5	3.6
